pIC50: −log10 of the molar value. Values after ≈ are worked out from the molar mass of the structure shown.
Tests used:
[1] = Inhibition of wild-type Acinetobacter baumannii DNA topoisomerase-4 mediated supercoiled pBR322 DNA relaxation by ethidium bromide based agarose gel electrophoresis
[2] = Inhibition of wild-type Escherichia coli DNA topoisomerase-4 mediated supercoiled pBR322 DNA relaxation by ethidium bromide based agarose gel electrophoresis
[3] = system: Staphylococcus aureus; assay: Antibacterial activity against Staphylococcus aureus ATCC 29213 by CLSI broth microdilution method; assay type: functional
[4] = system: Escherichia coli; assay: Antibacterial activity against wild-type Escherichia coli ATCC 25922 by CLSI broth microdilution method; assay type: functional
[5] = system: Acinetobacter baumannii; assay: Antibacterial activity against fluoroquinolone-resistant Acinetobacter baumannii T6474 by CLSI broth microdilution method; assay type: functional
[6] = system: Pseudomonas aeruginosa; assay: Antibacterial activity against Pseudomonas aeruginosa ATCC 27853 by CLSI broth microdilution method; assay type: functional
[7] = Inhibition of wild-type Escherichia coli DNA gyrase supercoiling activity using relaxed pBR322 DNA as substrate by ethidium bromide based agarose gel electrophoresis
[8] = Inhibition of wild-type Acinetobacter baumannii DNA gyrase supercoiling activity using relaxed pBR322 DNA as substrate by ethidium bromide based agarose gel electrophoresis
[9] = Inhibition of wild-type Pseudomonas aeruginosa DNA gyrase supercoiling activity using relaxed pBR322 DNA as substrate by ethidium bromide based agarose gel electrophoresis
[10] = Inhibition of wild-type Pseudomonas aeruginosa DNA topoisomerase-4 mediated supercoiled pBR322 DNA relaxation by ethidium bromide based agarose gel electrophoresis
[11] = Lipophilicity, log D of the compound at pH 7.4; assay type: physicochemical; details: buffer
[12] = system: Rattus norvegicus; assay: Dose normalized AUC in Wistar rat at 1 mg/kg, iv by LC-MS/MS analysis; assay type: ADME, organism-based; details: in vivo
[13] = Fraction unbound in Wistar rat plasma at 1 mg/kg, iv by rapid equilibrium dialysis; assay type: ADME, organism-based
Procedure, shortened: (§1)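 Rats dosed iv at 10 mg/kg or 1 mg/kg. Dose-normalized AUC (μg·h/(mL·dose)) and its unbound counterpart derived via fraction unbound. Clearance, unbound clearance, Vdss and half-life also derived.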

[14] = system: Rattus norvegicus; assay: Dose normalized unbound AUC in Wistar rat at 1 mg/kg, iv by LC-MS/MS analysis; assay type: ADME, organism-based; details: in vivo; procedure, shortened: as §1
[15] = Clearance in Wistar rat at 1 mg/kg, iv by LC-MS/MS analysis; assay type: ADME, organism-based; details: in vivo; procedure, shortened: as §1
[16] = system: Rattus norvegicus; assay: Unbound clearance in Wistar rat at 1 mg/kg, iv by LC-MS/MS analysis; assay type: ADME, organism-based; details: in vivo; procedure, shortened: as §1
[17] = Volume of distribution at steady state in Wistar rat at 1 mg/kg, iv by LC-MS/MS analysis; assay type: ADME, organism-based; details: in vivo, read-out: Vdss
Procedure, shortened: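 Rats received a single intravenous dose of 10 or 1 mg/kg depending on the compound. Clearance, unbound clearance, Vdss, terminal half-life and dose-normalized AUC were derived from plasma exposure, with unbound fraction (fu) reported for this species.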

[18] = Terminal half-life in Wistar rat at 1 mg/kg, iv by LC-MS/MS analysis; assay type: ADME, organism-based; details: in vivo, read-out: beta t1/2 (converted); procedure, shortened: as §1
[19] = target: T1, hERG (KCNH2) (Homo sapiens, UniProt Q12809); assay: Inhibition of human ERG assessed as reduction of K+ current at 30 uM
Procedure, shortened: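 hERG K+ channel current reduction measured at 30 μM compound concentration.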

[20] = target: Voltage-gated inwardly rectifying potassium channel KCNH2 (Homo sapiens, UniProt Q12809); assay: (§2) Inhibition of human ERG assessed as reduction of K+ current
[21] = target: T1, hERG (KCNH2); assay: as §2; details: human
[22] = Cardiotoxicity against human induced pluripotent stem cell-derived cardiomyocytes assessed as free drug concentration causing inhibition of spontaneous rhythm after 5 to 60 mins by Fluo-4 dye based fluorescence assay; assay type: toxicity; details: cardiac muscle cell
Procedure, shortened: (§3)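 Spontaneous beating rhythm of human iPSC-derived cardiomyocytes monitored. Reported value is the lowest active concentration, free or total. Free/total conversion corrected for 20% serum in the test solution.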

[23] = Cardiotoxicity against human induced pluripotent stem cell-derived cardiomyocytes assessed as total drug concentration causing effect on spontaneous rhythm after 5 to 60 mins by Fluo-4 dye based fluorescence assay; assay type: toxicity; details: cardiac muscle cell; procedure, shortened: as §3
[24] = system: Cavia porcellus; assay: Cardiotoxicity in Dunkin-Hartley guinea pig assessed as free plasma concentration causing effect on QT interval administered as iv at 3 mg/kg for first 20 mins of infusion followed by 10 mg/kg for second 20 mins of infusion followed by 30 mg/kg for third 20 mins of infusion by LC-MS/MS analysis; assay type: toxicity, organism-based; details: in vivo
Procedure, shortened: (§4)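 Anesthetized guinea pigs received 3, 10 and 30 mg/kg iv over three consecutive 20 min periods. MAP, HR and ECG intervals (PR, QRS, RR, QT) recorded continuously. Blood drawn at the end of each period for drug levels. Value is the lowest plasma concentration differing from vehicle-treated animals. Free level uses unbound fraction from rapid equilibrium dialysis of guinea pig plasma.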

[25] = system: Cavia porcellus; assay: Cardiotoxicity in Dunkin-Hartley guinea pig assessed as free plasma concentration causing effect on heart rate administered as iv at 3 mg/kg for first 20 mins of infusion followed by 10 mg/kg for second 20 mins of infusion followed by 30 mg/kg for third 20 mins of infusion by LC-MS/MS analysis; assay type: toxicity, organism-based; details: in vivo; procedure, shortened: as §4
[26] = system: Cavia porcellus; assay: Cardiotoxicity in Dunkin-Hartley guinea pig assessed as free plasma concentration causing effect on mean arterial pressure administered as iv at 3 mg/kg for first 20 mins of infusion followed by 10 mg/kg for second 20 mins of infusion followed by 30 mg/kg for third 20 mins of infusion by LC-MS/MS analysis; assay type: toxicity, organism-based; details: in vivo; procedure, shortened: as §4
[27] = system: Cavia porcellus; assay: Cardiotoxicity in Dunkin-Hartley guinea pig assessed as free plasma concentration causing effect on QRS interval administered as iv at 3 mg/kg for first 20 mins of infusion followed by 10 mg/kg for second 20 mins of infusion followed by 30 mg/kg for third 20 mins of infusion by LC-MS/MS analysis; assay type: toxicity, organism-based; details: in vivo; procedure, shortened: as §4
[28] = system: Cavia porcellus; assay: Cardiotoxicity in Dunkin-Hartley guinea pig assessed as free plasma concentration causing effect on PR interval administered as iv at 3 mg/kg for first 20 mins of infusion followed by 10 mg/kg for second 20 mins of infusion followed by 30 mg/kg for third 20 mins of infusion by LC-MS/MS analysis; assay type: toxicity, organism-based; details: in vivo; procedure, shortened: as §4
[29] = Fraction unbound in Dunkin-Hartley guinea pig plasma administered as iv at 3 mg/kg for first 20 mins of infusion followed by 10 mg/kg for second 20 mins of infusion followed by 30 mg/kg for third 20 mins of infusion by rapid equilibrium dialysis; assay type: ADME, organism-based, Cavia porcellus

T1 sequence (Q12809 whole entry): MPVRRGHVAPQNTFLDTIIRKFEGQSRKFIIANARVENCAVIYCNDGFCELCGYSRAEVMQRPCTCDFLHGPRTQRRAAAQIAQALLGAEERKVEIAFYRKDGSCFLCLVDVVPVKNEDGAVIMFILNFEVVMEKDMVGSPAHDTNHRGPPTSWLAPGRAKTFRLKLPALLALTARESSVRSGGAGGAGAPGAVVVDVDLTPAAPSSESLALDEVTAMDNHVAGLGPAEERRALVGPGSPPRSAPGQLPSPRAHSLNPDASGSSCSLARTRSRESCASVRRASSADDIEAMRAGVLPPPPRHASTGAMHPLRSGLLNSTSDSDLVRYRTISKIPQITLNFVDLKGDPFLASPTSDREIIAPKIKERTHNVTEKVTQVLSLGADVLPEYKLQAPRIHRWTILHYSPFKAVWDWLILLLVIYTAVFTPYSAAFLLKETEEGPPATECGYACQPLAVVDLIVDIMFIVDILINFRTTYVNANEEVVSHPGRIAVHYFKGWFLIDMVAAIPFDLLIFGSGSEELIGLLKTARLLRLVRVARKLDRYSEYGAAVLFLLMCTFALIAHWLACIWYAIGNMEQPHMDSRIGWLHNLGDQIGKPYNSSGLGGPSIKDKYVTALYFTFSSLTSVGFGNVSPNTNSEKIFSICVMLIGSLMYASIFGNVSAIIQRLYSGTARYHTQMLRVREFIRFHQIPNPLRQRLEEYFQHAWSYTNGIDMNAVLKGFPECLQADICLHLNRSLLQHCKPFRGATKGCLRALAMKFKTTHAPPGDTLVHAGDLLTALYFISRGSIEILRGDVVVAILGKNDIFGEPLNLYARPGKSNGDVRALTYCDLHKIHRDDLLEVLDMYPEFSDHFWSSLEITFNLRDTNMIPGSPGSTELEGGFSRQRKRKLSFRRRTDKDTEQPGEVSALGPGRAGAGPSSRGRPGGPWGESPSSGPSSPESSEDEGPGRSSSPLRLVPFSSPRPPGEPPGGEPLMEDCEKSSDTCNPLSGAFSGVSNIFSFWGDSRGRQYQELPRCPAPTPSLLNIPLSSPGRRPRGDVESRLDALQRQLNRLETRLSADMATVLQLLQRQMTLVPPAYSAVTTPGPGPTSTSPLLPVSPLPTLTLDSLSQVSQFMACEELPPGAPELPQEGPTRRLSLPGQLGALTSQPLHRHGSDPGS
Chain of Voltage-gated inwardly rectifying potassium channel KCNH2 (Q12809 whole entry): as above

`COc1ccc2ccc(=O)n(C[C@H](O)[C@@H]3CC[C@@H](NCc4ccc5c(n4)NC(=O)CO5)CO3)c2n1` showed a pIC50 [1] of 6.90, a pIC50 [2] of 7.52 and an MIC [3] of at most 0.03 µg/mL. For the same compound, the MIC [4] was 0.5 µg/mL (≈ 1.04 µM), the MIC [5] was at most 0.03 µg/mL and the MIC [6] was 8 µg/mL (≈ 16.6 µM). It also gave a pIC50 [7] of 6.90, a pIC50 [8] of 6.90 and a pIC50 [9] of 6.90. The pIC50 [10] was 7.52, the logD [11] was 2 and the AUC/dose [12] was 378 ng·h/mL. For the same compound, the fraction unbound [13] was 0.167, the fAUC/dose [14] was 63 µg·h/mL and the clearance [15] was 44 mL/min/kg. For the same compound, the CL free [16] was 263 mL/min/kg, the Vd [17] was 2.5 L/kg and the half-life [18] was 1 h. The inhibition at 30 µM [19] was 71%, the pIC50 [20] was 4.82 and the IC20 [21] was 3700 nM. For the same compound, the “Drug uptake(free)” value [22] was 0.86 µM, the Drug uptake [23] was 1.4 µM and the “Cp(f)” value [24] was 1.5 µM. For the same compound, the “Cp(f)” value [25] was 6 µM, the “Cp(f)” value [26] was 21 µM and the “Cp(f)” value [27] was 21 µM. For the same compound, the “Cp(f)” value [28] was over 21 µM and the fraction unbound at 20 min [29] was 0.43.

Reference: ChEMBL document CHEMBL4049439, “Synthesis and Characterization of Tetrahydropyran-Based Bacterial Topoisomerase Inhibitors with Antibacterial Activity against Gram-Negative Bacteria” (J Med Chem, 2017)
